{"source": "paper PMC7551138", "about": "(Alzheimer's & Dementia : Translational Research & Clinical …, 2020)", "key": {"healthy elderly subjects": {"tested_on": "healthy elderly subjects", "assay": "Monitoring of treatment‐emergent adverse events", "format": "in vivo, human", "settings": "16 mg oral, single dose; within 24 hours after administration", "outline": "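Randomised, double-blind, placebo-controlled trial in healthy subjects aged ≥65 (n=48; 12 active:4 placebo per cohort, placebos pooled). Intranasal test compound 5.5, 11 or 22 mg or 0.9% NaCl b.i.d. for 7 days, 6 h between doses. The 11 mg active subjects later got one open-label oral 16 mg dose of the parent drug. Safety was tracked by TEAEs, nasal examination, vital signs, ECG and safety bloods.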"}, "[1]": {"settings": "4 mg/kg in mice; cited from earlier work"}}, "data": [{"smiles": "COc1ccc2c3c1O[C@H]1C[C@@H](O)C=C[C@@]31CCN(C)C2", "note": "[galantamine, reference compound]", "values": [{"measurement": "TEAEs within 24 hours: All gastrointestinal disorders", "setting": "healthy elderly subjects", "value": "8 (66.7) number of subjects (percentage"}, {"measurement": "TEAEs within 24 hours: Any events", "setting": "healthy elderly subjects", "value": "10 (83.3) number of subjects (percentage"}, {"measurement": "TEAEs within 24 hours: Diarrhea", "setting": "healthy elderly subjects", "value": "1 (8.3) number of subjects (percentage"}, {"measurement": "TEAEs within 24 hours: Nausea", "setting": "healthy elderly subjects", "value": "5 (41.7) number of subjects (percentage"}, {"measurement": "TEAEs within 24 hours: Vomiting", "setting": "healthy elderly subjects", "value": "5 (41.7) number of subjects (percentage"}, {"measurement": "brain‐to‐blood ratio", "setting": "[1]", "value": 2.1}]}]}
